Experimental findings from ChEMBL document CHEMBL1156410, “Design and synthesis of a combinatorial chemistry library of 7-acyl, 10-acyl, and 7,10-diacyl analogues of paclitaxel (taxol) using solid phase synthesis” (J Nat Prod, 2002) are described below.

Experiment [1] in a line: Induction of tubulin polymerization at 1 uM by DAPI fluorescence method relative to control. Put shortly: (§1)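 Microplate assay in PMEG buffer (100 mM PIPES, 1 mM MgSO₄, 2 mM EGTA, 0.1 mM GTP, pH 6.9) containing ligand; DAPI final 10 µM, tubulin final 5 µM. Fluorescence followed at 37 °C, excitation 360/40 nm, emission 460/40 nm. Change in fluorescence normalized to the curve of 10 µM paclitaxel standard. Samples in duplicate, triplicate or quadruplicate; concentrations over 2 orders of magnitude tested.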

Experiment [2] is described as follows: Induction of tubulin polymerization at 10 uM by DAPI fluorescence method relative to control. Put shortly: as §1
Experiment [3] in a line: Induction of tubulin polymerization at 0.1 uM by DAPI fluorescence method relative to control. An outline of the steps: as §1
The test system of another experiment is A2780. Briefly: Cytotoxicity against human A2780 cells. It counts as functional, cell-based.
A short description of experiment [4]: Induction of tubulin polymerization by DAPI fluorescence method. The conditions noted are these: read-out: I50. An outline of the steps:
as §1

SMILES strings stand for the structures. Values after ≈ are worked out from the molar mass of the structure shown.

In the case of `CC(=O)O[C@@]12CO[C@@H]1C[C@H](OC(=O)C1CC1)[C@@]1(C)C(=O)[C@H](OC(=O)c3ccccc3)C3=C(C)[C@@H](OC(=O)[C@H](O)[C@@H](NC(=O)c4ccccc4)c4ccccc4)C[C@@](O)([C@@H](OC(=O)c4ccccc4)[C@H]21)C3(C)C`, the Activity in experiment [1] is 61%; in experiment [2], 91%; in experiment [3], 30%.

As to `CC(=O)O[C@@]12CO[C@@H]1C[C@H](O)[C@@]1(C)C(=O)[C@H](OC(=O)c3ccccc3)C3=C(C)[C@@H](OC(=O)[C@H](O)[C@@H](NC(=O)c4ccccc4)c4ccccc4)C[C@@](O)([C@@H](OC(=O)c4ccccc4)[C@H]21)C3(C)C`, the Activity was found to be 78% in experiment [1], 113% in experiment [2] and 46% in experiment [3].

Take `CC(=O)O[C@@]12CO[C@@H]1C[C@H](OC(=O)CN1CCC(N3CCCC3)CC1)[C@@]1(C)C(=O)[C@H](O)C3=C(C)[C@@H](OC(=O)[C@H](O)[C@@H](NC(=O)c4ccccc4)c4ccccc4)C[C@@](O)([C@@H](OC(=O)c4ccccc4)[C@H]21)C3(C)C`: the IC50 in the experiment on A2780 is 0.96 µg/mL (≈ 0.954 µM); in experiment [4] it was 850 nM.

Take `C/C=C/C(=O)O[C@H]1C(=O)[C@@]2(C)[C@H]([C@H](OC(=O)c3ccccc3)[C@]3(O)C[C@H](OC(=O)[C@H](O)[C@@H](NC(=O)c4ccccc4)c4ccccc4)C(C)=C1C3(C)C)[C@]1(OC(C)=O)CO[C@@H]1C[C@@H]2O`: the Activity in experiment [1] came out at 80%; in experiment [2] it was 117%; in experiment [3] it was 26%.

On to `CCCC(=O)O[C@H]1C[C@H]2OC[C@@]2(OC(C)=O)[C@H]2[C@H](OC(=O)c3ccccc3)[C@]3(O)C[C@H](OC(=O)[C@H](O)[C@@H](NC(=O)c4ccccc4)c4ccccc4)C(C)=C([C@@H](OC(=O)CC)C(=O)[C@]12C)C3(C)C`, for which the Activity in experiment [1] amounted to 52%; in experiment [2], 123%; in experiment [3] it was 4%.

For the molecule `COc1cccc(C(=O)O[C@H]2C[C@H]3OC[C@@]3(OC(C)=O)[C@H]3[C@H](OC(=O)c4ccccc4)[C@]4(O)C[C@H](OC(=O)[C@H](O)[C@@H](NC(=O)c5ccccc5)c5ccccc5)C(C)=C([C@@H](OC(=O)c5ccccc5)C(=O)[C@]23C)C4(C)C)c1`, the Activity came to 52% in experiment [1], 78% in experiment [2] and 22% in experiment [3].

For `CCC(=O)O[C@H]1C(=O)[C@@]2(C)[C@H]([C@H](OC(=O)c3ccccc3)[C@]3(O)C[C@H](OC(=O)[C@H](O)[C@@H](NC(=O)c4ccccc4)c4ccccc4)C(C)=C1C3(C)C)[C@]1(OC(C)=O)CO[C@@H]1C[C@@H]2O`, the Activity worked out at 54% in experiment [1], 114% in experiment [2] and 13% in experiment [3].

`CCCCC(=O)O[C@H]1C[C@H]2OC[C@@]2(OC(C)=O)[C@H]2[C@H](OC(=O)c3ccccc3)[C@]3(O)C[C@H](OC(=O)[C@H](O)[C@@H](NC(=O)c4ccccc4)c4ccccc4)C(C)=C([C@@H](OC(=O)CC)C(=O)[C@]12C)C3(C)C`: the Activity in experiment [1] worked out at 51%; in experiment [2], 102%; in experiment [3], 10%.

In the case of `CC(=O)O[C@@]12CO[C@@H]1C[C@H](OC(=O)CCl)[C@@]1(C)C(=O)[C@H](OC(=O)c3ccccc3)C3=C(C)[C@@H](OC(=O)[C@H](O)[C@@H](NC(=O)c4ccccc4)c4ccccc4)C[C@@](O)([C@@H](OC(=O)c4ccccc4)[C@H]21)C3(C)C`, the Activity in experiment [1] was determined as 56%; in experiment [2], 92%; in experiment [3], 29%.

Consider `CCC(=O)O[C@H]1C(=O)[C@]2(C)[C@@H](OC(=O)c3ccccc3)C[C@H]3OC[C@@]3(OC(C)=O)[C@H]2[C@H](OC(=O)c2ccccc2)[C@]2(O)C[C@H](OC(=O)[C@H](O)[C@@H](NC(=O)c3ccccc3)c3ccccc3)C(C)=C1C2(C)C`, for which the figures for the Activity in experiment [1], in experiment [2] and in experiment [3] were 33%, 97% and 0%, respectively.

Regarding `CC(=O)O[C@@]12CO[C@@H]1C[C@H](OC(=O)CN1Cc3ccccc3C1)[C@@]1(C)C(=O)[C@H](O)C3=C(C)[C@@H](OC(=O)[C@H](O)[C@@H](NC(=O)c4ccccc4)c4ccccc4)C[C@@](O)([C@@H](OC(=O)c4ccccc4)[C@H]21)C3(C)C`, the IC50 in experiment [4] was found to be 2040 nM.

Turning to `CC(=O)O[C@@]12CO[C@@H]1C[C@H](OC(=O)c1ccccc1)[C@@]1(C)C(=O)[C@H](OC(=O)OCc3ccccc3)C3=C(C)[C@@H](OC(=O)[C@H](O)[C@@H](NC(=O)c4ccccc4)c4ccccc4)C[C@@](O)([C@@H](OC(=O)c4ccccc4)[C@H]21)C3(C)C`, the Activity in experiment [1] was found to be 32%; in experiment [2], 33%; in experiment [3] it was 10%.

As for `C/C=C/C(=O)O[C@H]1C(=O)[C@]2(C)[C@@H](OC(=O)CCl)C[C@H]3OC[C@@]3(OC(C)=O)[C@H]2[C@H](OC(=O)c2ccccc2)[C@]2(O)C[C@H](OC(=O)[C@H](O)[C@@H](NC(=O)c3ccccc3)c3ccccc3)C(C)=C1C2(C)C`, the Activity was found to be 66% in experiment [1], 116% in experiment [2] and 29% in experiment [3].

Regarding `CCC(=O)O[C@H]1C(=O)[C@]2(C)[C@@H](OC(=O)C3CC3)C[C@H]3OC[C@@]3(OC(C)=O)[C@H]2[C@H](OC(=O)c2ccccc2)[C@]2(O)C[C@H](OC(=O)[C@H](O)[C@@H](NC(=O)c3ccccc3)c3ccccc3)C(C)=C1C2(C)C`, the Activity was determined as 62% in experiment [1], 113% in experiment [2] and 6% in experiment [3].

With `CCC(=O)O[C@H]1C(=O)[C@]2(C)[C@@H](OC(C)=O)C[C@H]3OC[C@@]3(OC(C)=O)[C@H]2[C@H](OC(=O)c2ccccc2)[C@]2(O)C[C@H](OC(=O)[C@H](O)[C@@H](NC(=O)c3ccccc3)c3ccccc3)C(C)=C1C2(C)C`, the Activity came to 44% in experiment [1], 111% in experiment [2] and 5% in experiment [3].

As for `C/C=C/C(=O)O[C@H]1C(=O)[C@]2(C)[C@@H](OC(=O)C3CC3)C[C@H]3OC[C@@]3(OC(C)=O)[C@H]2[C@H](OC(=O)c2ccccc2)[C@]2(O)C[C@H](OC(=O)[C@H](O)[C@@H](NC(=O)c3ccccc3)c3ccccc3)C(C)=C1C2(C)C`, the Activity in experiment [1] was 41%; in experiment [2], 109%; in experiment [3] it was 27%.

Regarding `CC(=O)O[C@@]12CO[C@@H]1C[C@H](OC(=O)C1CC1)[C@@]1(C)C(=O)[C@H](OC(=O)OCc3ccccc3)C3=C(C)[C@@H](OC(=O)[C@H](O)[C@@H](NC(=O)c4ccccc4)c4ccccc4)C[C@@](O)([C@@H](OC(=O)c4ccccc4)[C@H]21)C3(C)C`, the values for the Activity in experiment [1], in experiment [2] and in experiment [3] were 26%, 53% and 10%, respectively.

Regarding `CC(=O)O[C@@]12CO[C@@H]1C[C@H](OC(=O)CCl)[C@@]1(C)C(=O)[C@H](OC(=O)OCc3ccccc3)C3=C(C)[C@@H](OC(=O)[C@H](O)[C@@H](NC(=O)c4ccccc4)c4ccccc4)C[C@@](O)([C@@H](OC(=O)c4ccccc4)[C@H]21)C3(C)C`, the Activity in experiment [1] was 20%; in experiment [2] it was 48%; in experiment [3], 0%.

Consider `CCC(=O)O[C@H]1C[C@H]2OC[C@@]2(OC(C)=O)[C@H]2[C@H](OC(=O)c3ccccc3)[C@]3(O)C[C@H](OC(=O)[C@H](O)[C@@H](NC(=O)c4ccccc4)c4ccccc4)C(C)=C([C@@H](OC(=O)OCc4ccccc4)C(=O)[C@]12C)C3(C)C`, for which the results for the Activity in experiment [1], in experiment [2] and in experiment [3] were 3%, 24% and 0%, respectively.

As for `C/C=C/C(=O)O[C@H]1C(=O)[C@]2(C)[C@@H](OC(=O)c3ccccc3)C[C@H]3OC[C@@]3(OC(C)=O)[C@H]2[C@H](OC(=O)c2ccccc2)[C@]2(O)C[C@H](OC(=O)[C@H](O)[C@@H](NC(=O)c3ccccc3)c3ccccc3)C(C)=C1C2(C)C`, the Activity in experiment [1] is 66%; in experiment [2] it was 81%; in experiment [3], 33%.

For `CCC(=O)O[C@H]1C(=O)[C@]2(C)[C@@H](OC(=O)CC)C[C@H]3OC[C@@]3(OC(C)=O)[C@H]2[C@H](OC(=O)c2ccccc2)[C@]2(O)C[C@H](OC(=O)[C@H](O)[C@@H](NC(=O)c3ccccc3)c3ccccc3)C(C)=C1C2(C)C`, the Activity in experiment [1] is 37%; in experiment [2], 111%; in experiment [3], 5%.

In the experiment with A2780, `CC(=O)O[C@@]12CO[C@@H]1C[C@H](OC(=O)CN1CCNCC1)[C@@]1(C)C(=O)[C@H](O)C3=C(C)[C@@H](OC(=O)[C@H](O)[C@@H](NC(=O)c4ccccc4)c4ccccc4)C[C@@](O)([C@@H](OC(=O)c4ccccc4)[C@H]21)C3(C)C` had an IC50 of 0.86 µg/mL (≈ 0.917 µM).

Regarding `CC(=O)O[C@@]12CO[C@@H]1C[C@H](OC(=O)C=C(C)C)[C@@]1(C)C(=O)[C@H](OC(=O)OCc3ccccc3)C3=C(C)[C@@H](OC(=O)[C@H](O)[C@@H](NC(=O)c4ccccc4)c4ccccc4)C[C@@](O)([C@@H](OC(=O)c4ccccc4)[C@H]21)C3(C)C`, the Activity in experiment [1] stood at 39%; in experiment [2], 43%; in experiment [3] it was 10%.

Consider `CCC(=O)O[C@H]1C(=O)[C@]2(C)[C@@H](OC(=O)CCl)C[C@H]3OC[C@@]3(OC(C)=O)[C@H]2[C@H](OC(=O)c2ccccc2)[C@]2(O)C[C@H](OC(=O)[C@H](O)[C@@H](NC(=O)c3ccccc3)c3ccccc3)C(C)=C1C2(C)C`, for which the results for the Activity in experiment [1], in experiment [2] and in experiment [3] were 72%, 114% and 20%, respectively.

Turning to `CCC(=O)O[C@H]1C(=O)[C@]2(C)[C@@H](OC(=O)C=C(C)C)C[C@H]3OC[C@@]3(OC(C)=O)[C@H]2[C@H](OC(=O)c2ccccc2)[C@]2(O)C[C@H](OC(=O)[C@H](O)[C@@H](NC(=O)c3ccccc3)c3ccccc3)C(C)=C1C2(C)C`, the results for the Activity in experiment [1], in experiment [2] and in experiment [3] were 51%, 120% and 20%, respectively.

In the case of `CC(=O)O[C@@]12CO[C@@H]1C[C@H](O)[C@@]1(C)C(=O)[C@H](OC(=O)OCc3ccccc3)C3=C(C)[C@@H](OC(=O)[C@H](O)[C@@H](NC(=O)c4ccccc4)c4ccccc4)C[C@@](O)([C@@H](OC(=O)c4ccccc4)[C@H]21)C3(C)C`, the values for the Activity in experiment [1], in experiment [2] and in experiment [3] were 83%, 115% and 34%, respectively.
